Screens: PubChem BioAssay, The Scripps Research Institute Molecular Screening Center
In the library only some 4.6% were active in any assay of this set; here they are far more common.
CHO parental Ca = signal in parental CHO cells, OX1R antagonist counter-screen. parental CHO-K1, ATP-induced calcium, Fluo-8 fluorescence. inhibition, % at 5.6 µM. 330,000 compounds, 0.63% hits. AID 463079;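 active = inhibition above that plate's mean sample inhibition plus 3 SD, cut at about 26% in these data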;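 also: 0% = ATP-challenged DMSO wells and 100% = DMSO wells without ATP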
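Assay system: parental CHO cells; Read-out basis: percent inhibition of ATP-evoked calcium rise, normalized to controls; Benchmarks: ATP and no-ATP DMSO wells; Compound dosing: single nominal dose of 5.6 µM per compound; Signal: Fluo-8 calcium dye fluorescence; Also added: ATP as calcium-mobilizing challenge; Repeats: singlicate.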
TAAR1 antag = human TAAR1 antagonism; CHO RD-HGA16 TAAR1, Fluo-8 calcium fluorescence, antagonist; Q96RJ0; 360,000 compounds, 1.5% hits; AID 624466; inhibition, % at 3 µM;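 active = inhibition above a per-plate cutoff, the mean inhibition of test compounds on that plate plus 3 SD, cut at about 49% in these data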;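 also: 0% = DMSO plus EC80 beta-PEA response and 100% = DMSO alone without agonist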
Target sequence (Q96RJ0 whole entry, looked up): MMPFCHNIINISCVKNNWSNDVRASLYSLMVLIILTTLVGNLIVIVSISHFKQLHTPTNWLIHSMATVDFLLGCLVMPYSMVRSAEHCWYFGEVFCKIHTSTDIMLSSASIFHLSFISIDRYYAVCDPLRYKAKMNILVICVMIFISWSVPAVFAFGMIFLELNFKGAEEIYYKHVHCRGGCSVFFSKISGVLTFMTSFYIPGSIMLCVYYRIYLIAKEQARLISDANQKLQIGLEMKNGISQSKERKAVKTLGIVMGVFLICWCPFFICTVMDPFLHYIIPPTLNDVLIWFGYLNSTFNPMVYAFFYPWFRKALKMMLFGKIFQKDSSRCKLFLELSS
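Material: CHO RD-HGA16 cells bearing hTAAR1; compound dosing: one-point dosing, 3 µM nominal final; schedule: dye loading 75 min at 37 °C, then 30 min room temperature; measured by: calcium fluorescence with Fluo-8; control set: vehicle and agonist controls; replication: n of 1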
TAAR1 ag = human TAAR1 agonism; Q96RJ0; CHO RD-HGA16 TAAR1, Fluo-8 calcium fluorescence; vehicle wells 0%, saturating PEA agonist 100%; activation, % at 3 µM; 360,000 compounds, 0.99% hits; AID 624467;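 active = activation above the mean activation of all test compounds in the run plus 3 SD, cut at about 38% in these data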
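Signal – calcium-sensitive Fluo-8 signal, excitation 470-495, emission 515-575 nm · System – RD-HGA16 (CHO) cells co-expressing Gα16 and hTAAR1 · Incubation – 17-24 h seeding, 75 min 37 °C dye, 30 min RT · Compound dosing – 3 µM single concentration · Repeats – no replicates (n 1)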
OX1R antag-1 = antagonists of human orexin 1 receptor; O43613; CHO/OX1R cells, Fluo-8 calcium fluorescence, orexin A; inhibition, % at 5 µM; 330,000 compounds, 0.43% hits; AID 434989;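 active = inhibition above its plate's threshold, mean inhibition of all tested compounds on the plate plus 3 SD, cut at about 37% in these data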;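 also: 0% = orexin A challenge wells and 100% = SB-334867-A antagonist wells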
OX1R antag-2 = blocks the human orexin 1 receptor; O43613; OX1R-expressing cells, FRET antagonist read-out; inhibition, % at 6.6 µM; 330,000 compounds, 1.8% hits; in the data active = inhibition mostly above about 38%, no sharp cut-off; inactive = mostly below about 40%;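 also: 0% = agonist challenge alone and 100% = reference antagonist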
GPR7 antag = blocks human GPR7 receptor signaling. 290,000 compounds, 1.1% hits. inhibition, % at 4.4 µM. AID 1861. P48145. GPR7-expressing cells, fluorescence antagonist assay; in the data active = inhibition above about 16%, passing the limit was not always enough;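 also: cells stimulated with the agonist NPW; 0% = agonist with vehicle and 100% = vehicle without agonist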
Target sequence (P48145 whole entry, looked up): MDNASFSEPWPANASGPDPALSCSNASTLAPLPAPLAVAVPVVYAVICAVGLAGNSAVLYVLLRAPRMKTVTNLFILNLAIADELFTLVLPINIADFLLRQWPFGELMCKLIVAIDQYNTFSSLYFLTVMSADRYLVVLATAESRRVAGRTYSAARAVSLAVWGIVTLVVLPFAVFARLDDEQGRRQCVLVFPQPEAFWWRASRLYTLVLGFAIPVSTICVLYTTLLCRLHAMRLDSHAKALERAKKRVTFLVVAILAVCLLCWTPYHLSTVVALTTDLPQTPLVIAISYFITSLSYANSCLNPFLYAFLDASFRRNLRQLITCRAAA
GPR7 antag conf = confirmation of human GPR7 antagonists; 2,400 compounds, 52% hits; shares compounds with GPR7 antag; GPR7-expressing cells, calcium fluorescence antagonist mode; inhibition, % at 4.4 µM; in the data active = inhibition above about 24%;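 also: stimulated with the GPR7 agonist NPW; 0% = agonist plus vehicle and 100% = vehicle alone without agonist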
MCHR1 antag = antagonizes human MCHR1, a GPR7 antagonist counter-screen; shares compounds with GPR7 antag; inhibition, % at 4.4 µM; MCHR1-expressing cells, fluorescence antagonist assay; AID 2148; 2,400 compounds, 62% hits; in the data active = inhibition above about 22%;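 also: 0% = vehicle with agonist and 100% = vehicle without agonist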
An asterisk follows results filed as active; / = not tested or not shown.

SMILES | CHO parental Ca | TAAR1 antag | TAAR1 ag | OX1R antag-1 | OX1R antag-2 | GPR7 antag | GPR7 antag conf | MCHR1 antag
CCCCCOc1ccc(Cn2ccnc2)cc1[N+](=O)[O-] | -8 | 16 | 1 | -22 | 11 | 21* | 37* | 48*
C/C(Cc1ccccc1)=N\NC(=O)CNC(=O)c1ccccc1F | -14 | 1 | 8 | -1 | 18 | 8 | / | /
COc1ccc(-c2cc(C(=O)NCC3CCCO3)c3ccccc3n2)cc1 (stereo not drawn) | -22 | 11 | 8 | -23 | 26 | -17 | / | /
CCCC(c1nnnn1C1CCCCC1)N1CCN(C2CCCC2)CC1 (stereo not drawn) | -21 | 1 | 4 | -20 | 5 | 22* | 22 | 17
CCc1ccc[n+](-c2nc3ccccc3nc2C(=C=[N-])C#N)c1 | 12 | -13 | 1 | -2 | 35 | -4 | / | /
COc1cc(Cl)c(C)cc1NC(=O)COc1ccc(C)nc1[N+](=O)[O-] | / | -18 | 0 | / | / | / | / | /
COc1ccc(C2C(O)C(c3c[nH]c4ccccc34)=NN2C(=O)CCl)cc1 (stereo not drawn) | -6 | 15 | 3 | -2 | 14 | 22* | 39* | 47*
COc1ccc(NC(=O)C(OC(=O)c2cnccn2)c2ccccc2)cc1Cl (stereo not drawn) | -11 | -24 | 2 | -12 | 24 | 32* | 19 | 20
CCC(C)Sc1ccc([C@H]2N[C@@](Cc3ccccc3)(C(=O)OC)[C@H]3C(=O)N(CC)C(=O)[C@@H]23)cc1 (stereo partly drawn) | -25 | 26 | 5 | -53 | 4 | / | / | /
Cc1c(N=C2N=C(NC(=O)NC(C)(C)C)c3ccccc32)c(=O)n(-c2ccccc2)n1C | -8 | 16 | 7 | -17 | 25 | 6 | / | /
CN1CCC(N(C)C(=O)CCc2nc3ccccc3n2-c2ccccc2)CC1 | -9 | -8 | 1 | -26 | 12 | -5 | / | /
CCOc1ccc(CN(C)CC(O)COC(c2ccc(OC)cc2)c2ccc(OC)cc2)cc1 (stereo not drawn) | 7 | -7 | 29 | -2 | 0 | 31* | 33* | 45*
O=C(COc1ccccc1)N/N=C/c1ccc([N+](=O)[O-])o1 | 0 | 5 | 2 | -7 | 53 | -6 | / | /
Cc1ccnc(Nc2nc(-c3ccc(O)c(O)c3)cs2)c1 | 11 | 14 | 1 | 12 | 10 | 41* | 57* | 48*
COC(=O)c1cc(C(=O)OCC(=O)NC2CCCC2)cc([N+](=O)[O-])c1 | 1 | -11 | -2 | -13 | 34 | -7 | / | /
COC(=O)[C@@]1(Cc2ccc(F)cc2)[C@H]2c3cc(C(=O)N4CCCC4)n(Cc4ccc(C(F)(F)F)nc4)c3C[C@H]2CN1C(=O)c1ccccc1 | -22 | 8 | 13 | -16 | 19 | 29* | 39* | 22*
O=C(NCc1cccc(C(F)(F)F)c1)c1cc(-c2ccccc2)nn1CC1CC(c2cccnc2)=NO1 (stereo not drawn) | 11 | 32 | 18 | -24 | 17 | / | / | /
Cc1ccccc1CC1(CO)CCCN(C(=O)c2ccccc2N(C)C)C1 (stereo not drawn) | -38 | 1 | 9 | -19 | 15 | 31* | 36* | 31*
O=C1CCCC(O)=C1N=Nc1cccc(S(=O)(=O)N2CCOCC2)c1 | -9 | -19 | 1 | -16 | 8 | 3 | / | /
CCCC1=C(C(=O)OCC)C(c2ccccc2OC)NC(=O)N1 (stereo not drawn) | -12 | -10 | -1 | -6 | 20 | -18 | / | /
O=C(Cc1ccc(S(=O)(=O)N2CCCCC2)s1)Nc1ccc(F)cc1F | -4 | -13 | 1 | -7 | 14 | 35* | 20 | 19
Clc1ccc(C(c2nnnn2CCc2ccccc2)N2CCSCC2)cc1 (stereo not drawn) | -7 | 1 | 7 | 1 | 40 | 28* | 31* | 41*
COc1cc(/C=C2\SC(=S)N(C(Cc3ccccc3)C(=O)O)C2=O)ccc1O (stereo not drawn) | 20 | 9 | 24 | 27 | 26 | 22* | 9 | 20
COc1cc(NS(=O)(=O)c2cc3[nH]c(=O)c(=O)[nH]c3cc2C)cc(OC)c1OC | -3 | -4 | 2 | 20 | 12 | 43* | 4 | 5
CN(C)C(CNC(=O)CSc1nc2sc3c(c2c(=O)n1C)CCC3)c1ccccc1 (stereo not drawn) | 4 | -26 | 7 | -23 | 14 | / | / | /
SMILES | CHO parental Ca | TAAR1 antag | TAAR1 ag | OX1R antag-1 | OX1R antag-2 | GPR7 antag | GPR7 antag conf | MCHR1 antag
COc1cccc(NC(=O)c2nc3ncccn3n2)c1 | -10 | -14 | 4 | -7 | -2 | -19 | / | /
C#Cc1ccc([C@H]2C=C(C(=O)Nc3ccccc3)O[C@@H](OCc3ccc(CO)cc3)C2)cc1 | -9 | / | / | -25 | 35 | / | / | /
COc1ccc(CN(C)C(=O)C2CSC3(C)CCC(=O)N23)c(OC)c1 (stereo not drawn) | / | -18 | 1 | / | / | / | / | /
c1ccc(CCc2nn3c(Cn4cnc5ccccc54)nnc3s2)cc1 | -16 | -12 | 2 | -13 | 3 | 23* | 18 | 28*
CC(C)(C)[C@H]1COC(=O)CCCC/C=C\C[C@H](CC(=O)N(CCO)Cc2ccccc2)C(=O)N1 | -16 | 3 | 4 | -21 | 0 | / | / | /
COc1ccc2c(c1)sc(N)[n+]2Cc1cc(C)cc2cccnc12 | -5 | 9 | 12 | -3 | 16 | 38* | 41* | 57*
O=C(NC1CCSc2ccccc21)c1cccc(Br)c1 (stereo not drawn) | -13 | -2 | -1 | -17 | 25 | 27* | 12 | 19
COc1ccc(NC(=O)COC(=O)c2c3c(nc4ccccc24)CCCC3)cc1Cl | -2 | 67* | 9 | 14 | 75* | 32* | 35* | 73*
Cn1cnnc1SCC(=O)Nc1ccc2nc(SCc3ccccc3Cl)sc2c1 | -18 | 2 | 18 | -23 | 18 | 2 | / | /
Clc1ccc(Cn2ncc3c(NCc4ccco4)ncnc32)c(Cl)c1 | 2 | 53* | 12 | 18 | 59 | 28* | 37* | 56*
O=C(c1cnccn1)N(Cc1cccs1)C1(C(=O)NC2CCCCC2)CCCCC1 | -20 | -24 | 0 | -23 | 38 | 41* | 30* | 30*
CC1(C)c2[nH]c3ccccc3c2C[C@H]2C(=O)N(Cc3cccc(F)c3)C(=O)N21 | -6 | 19 | 12 | -22 | 11 | / | / | /
CCCCNCCCOc1cccc(Cl)c1Cl | -9 | -13 | 38* | -13 | 16 | 35* | 14 | 11
Cc1ccc(NS(=O)(=O)c2ccc(-n3cccn3)cc2)c(Cl)c1 | / | -8 | 2 | / | / | / | / | /
CCCN(CCC)c1nc(Cl)nc(NCc2ccco2)n1 | -22 | -9 | 18 | -44 | 18 | 21* | -13 | 7
Cc1ccc(-c2csc(NC(=O)C3CCN(S(=O)(=O)c4cccs4)CC3)n2)cc1 | 22 | 1 | 1 | 6 | 15 | 39* | 43* | 57*
